# High-throughput results (PubChem BioAssay)
# Only some compounds are listed: those with a hit (about 4% of all), similar ones and a draw of the others.
# Cardio protect = myocardial damage modulation in H9c2 cells; H9c2 cardiomyocytes, H2O2 injury protection, ATPLite, 2 h; protection from H2O2 cell death, % at 20 µM; hit rate 0.63% among 360,000; AID 588492;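 active = compounds giving at least 50% protection of heart cells from peroxide-induced death in the single-dose screen, raw or plate-pattern-corrected value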;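 also: 0% = DMSO wells with peroxide and 100% = DMSO wells without peroxide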
# iPSC survival up = increases survival of single human iPS cells. hiPSC single-cell survival, ATPlite luminescence; 100% = ROCK inhibitor wells, 0% = DMSO. survival enhancement, % at 20 µM. hit rate 0.044% among 360,000; in the data active = survival enhancement above about 18%;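 also: cells exposed to compounds for 16 hours before the ATP read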
# Arrestin-AP2 inh = human beta-arrestin and AP2 interaction inhibition. FITC-arrestin peptide / GST-AP2 beads, flow cytometry; AP2 beta2 appendage carries R879A mutation. inhibition, % at 10 µM. hit rate 0.31% among 340,000;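 active = inhibition above a set limit, near 3 SD of compounds lacking own fluorescence, cut at about 54% in these data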;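 also: plate controls were DMSO wells for no effect and 5 µM unlabelled arrestin peptide for full effect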
#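 Measured by: flow cytometry, FL1 (488/535 nm); Material: AP2 appendage R879A on GSH beads; Evaluation: percent response; Timing: pre-incubation 12 min, peptide binding 1 h, room temperature; Also added: 50 nM FITC-arrestin peptide; Medium: PBS with 0.05% Tween 20 and 0.1% BSA.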
# FAS TE block = blocks the thioesterase domain of human fatty acid synthase; recombinant FAS-TE, OMFH fluorogenic substrate, fluorescence endpoint; inhibition, % at 15 µM; hit rate 0.67% among 360,000;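 active = compounds whose normalised, plate-corrected inhibition of enzyme fluorescence in the single-dose primary screen is 50% or more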;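 also: 0% = DMSO with enzyme and 100% = substrate without enzyme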
# SENP1 inh = inhibitors of human SENP1 SUMO protease catalytic domain | hit rate 0.21% among 360,000 | Q9P0U3 | inhibition, % at 10 µM | recombinant SENP1 catalytic domain, CyPet-SUMO1-YPet FRET cleavage;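 active = inhibition at least 30% at 10 µM, raw YFP signal under a set limit, fluorescence ratio 0.5 to 1.5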;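 also: 0% = enzyme with DMSO and 100% = no enzyme wells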
#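 Material: hSENP1 catalytic domain, recombinant; medium: Tris pH 8 with BME, BSA, NP40 and catalase; compound: single concentration of 10 µM compound, 0.5% DMSO final; technique: FRET read of cyan and yellow fluorescence; timing: 50 min enzyme reaction, room temperature, light-protected; reagent: SFCypet-SUMO1-SFYpet substrate at 25 nM; control set: no-enzyme low, enzyme-DMSO high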
# NR3A LBD binder = NR3A (human) ligand-binding domain modulation. NR3A LBD differential scanning fluorimetry, Tm shift; 0% = protein alone, 100% = glycine-bound protein. Tm shift relative to glycine control, % at 25 µM. hit rate 2.5% among 340,000. AID 1259313;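 active = melting temperature shift of at least 10% of the positive control shift, at one fixed dose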
# Arr-AP2 CP1 = blocks beta-arrestin peptide binding to human AP2 | inhibition, % at 10 µM | GST-AP2 beads, FITC arrestin peptide binding, flow cytometry; GST-fused beta2-adaptin appendage, R879A mutant | hit rate 2% among 1,300 | shares compounds with Arrestin-AP2 inh | AID 504908;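 active = inhibition above a set limit, roughly 3 SD of non-fluorescent compound noise, cut at about 38% in these data; inactive = inhibition at or below that limit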;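 also: loss of bead fluorescence from 50 nM FITC arrestin peptide bound to appendage; 0% = negative control wells and 100% = excess unlabelled arrestin peptide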
# GST GSH counter = disrupts GST binding to glutathione beads, arrestin-AP2 artifact; shares compounds with Arrestin-AP2 inh; GST-fluorescein binding to GSH beads, fluorescence, counter-screen; inhibition, % at 10 µM; hit rate 2% among 1,300;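 active = inhibition above 50%, about 3 SD of the inhibition seen with non-fluorescent compounds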;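 also: fluorescein maleimide labelled GST captured on 4 micron glutathione beads; higher means more loss of bead fluorescence from quenching or blocked binding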
# Numbers without * were called inactive; x = no result given; ! = not confirmed by another sample.
SMILES,Cardio protect,iPSC survival up,Arrestin-AP2 inh,FAS TE block,SENP1 inh,NR3A LBD binder,Arr-AP2 CP1,GST GSH counter
Cc1ccc(N2C(=O)C3C4C=CC(CNC(=S)Nc5ccc(F)cc5)(O4)C3C2=O)cc1 (centres undefined),-3,0,-2,1,1,-4,x,x
O=C(Nc1cccc2ccccc12)c1csc([C@@H]2O[C@H](CO)[C@H](O)[C@H](O)[C@H]2O)n1,2,-4,x,-8,-2,x,x,x
CCOc1ccc(NC(=O)c2ccc(NC(=O)COC(=O)Cc3ccc(OC)cc3)cc2)cc1,-1,-1,55*,-8,2,5,5,-5
CCOc1ccc(-c2nc(CSCC(=O)NCc3ccco3)c(C)o2)cc1,-11,1,98*,-3,0,-1,5,-7
COc1ccc(OCCCC(=O)Nc2ccc3c(c2)OCO3)cc1,-8,0,62*,1,-1,-11,2,1
CCCS(=O)(=O)NC(=O)C1(C)CCN(C(=O)c2ccc(OC)cc2)C1 (centres undefined),2,-2,x,-8,2,x,x,x
CC1(C(=O)Nc2ccc3c(c2)OCCO3)CCN1C(=O)Cc1ccc(-c2ccccc2)cc1 (centres undefined),-23,0,x,20,3,x,x,x
Cc1ccccc1C(=O)Nc1nnc(-c2cccnc2)o1,2,0,60*,-5,0,0,2,-3
O=C(c1ccc(-c2ccc([N+](=O)[O-])cc2)o1)N1CCN(S(=O)(=O)c2cccs2)CC1,-1,0,65*,39,2,0,3,-3
C/C(=N\NC(=O)c1ccccc1OCCOc1ccccc1)c1ccccc1F,1,0,76*,25,0,-16,-17,-1
CN(Cc1ccccc1)C(=O)Cn1nnc(-c2ccccc2)c1COc1ccc2ccccc2c1,-6,-1,x,19,-8,x,x,x
CC(C)(C)S(=O)N1Cc2cc(C(=O)N3CCc4ccccc4C3)nc(-c3cccc(-c4cccnc4)c3)c2[C@@H]1CCO (some centres undefined),12,1,x,-1,-16,x,x,x
COc1ccc(NC(=O)c2ccc(=O)[nH]c2)cc1S(=O)(=O)N1CCOCC1,9,0,39,-5,-2,1,3,-6
COc1cccc(CN(C)C(=O)CCN(c2ccccc2)S(=O)(=O)c2ccc(C)cc2)c1OC,4,0,-6,18,1,1,x,x
COc1ccccc1OCCC(=O)Nc1ccc2c(c1)OCO2,1,0,57*,-2,-1,-1,1,-1
Cc1cccc(NC(=S)N(Cc2cccs2)Cc2cc3cc(C)ccc3[nH]c2=O)c1,-15,0,1,24,-1,9,x,x
O=c1c2cnn(-c3ccc(F)cc3)c2ncn1Cc1ccc(F)cc1,2,0,90*,-8,0,-2,-6,-1
COc1ccc(NC(=O)c2ccccn2)cc1S(=O)(=O)N1CCOCC1,3,1,9,-7,1,0,x,x
OCCNc1ncnc2c1ncn2[C@H]1CN(Cc2ccncc2)C[C@@H](CO)O1,-2,8,x,-2,0,x,x,x
COC(=O)c1c(NC(=O)CSc2ncnc3ccccc23)sc(C)c1C,-4,0,9,18,-6,2,x,x
CCN(CC)CCCN(Cc1cc2cc(OC)ccc2[nH]c1=O)C(=O)Nc1ccc(F)cc1,25,-4,23,-6,-12,1,x,x
CN(C)C(=O)CSC1c2ccccc2C(=O)N1c1ccccc1 (centres undefined),1,-2,2,-5,1,0,x,x
C[C@@H]1CCCCO[C@H](CN(C)Cc2ccc3c(c2)OCO3)[C@@H](C)CN([C@H](C)CO)C(=O)c2cc(NC(=O)c3ccccc3)ccc2O1,-4,-1,x,28,-3,x,x,x
C[C@@H](C(=O)Nc1ccc2c(c1)OCO2)n1c(=O)[nH]c2ccccc2c1=O,-5,-1,4,-2,-7,-4,-3,-4
CCOC(=O)c1ccc2c(c1)sc(=NC(=O)c1ccco1)n2CCOC,-3,-1,0,-11,-3,-4,x,x
SMILES,Cardio protect,iPSC survival up,Arrestin-AP2 inh,FAS TE block,SENP1 inh,NR3A LBD binder,Arr-AP2 CP1,GST GSH counter
CC(=O)c1cccc(NC(=O)c2cccc3c(-c4cccc(C(N)=O)c4)coc23)c1,6,-1,x,-5,-1,x,x,x
Cc1ccc(-c2cc(C(F)(F)F)n3ncc(C(=O)N4CCCc5ccccc54)c3n2)cc1,-4,0,-6,-4,2,-4,49*!,56*!
Nc1nc2ccccc2n1C(=O)c1ccccc1,-30,-6,7,-5,-1,-1,x,x
CCCNC(=O)C1(C)CCN(C(=O)COCc2ccccc2)C1 (centres undefined),-1,4,x,-6,-1,x,x,x
COc1ccc(CN2CC(=O)N3[C@H]4c5ccccc5OC[C@@H]4[C@H](c4ccccc4)[C@]3(C)C2=O)cc1,7,-2,18,47,6,0,x,x
COCc1cc(C)nc(OCC(=O)N/N=C/c2ccccc2O)c1C#N,28,-2,2,4,-2,-1,x,x
Cc1ccc(S(=O)(=O)N(C)C[C@H]2Oc3ncc(-c4ccccc4)cc3C(=O)N([C@@H](C)CO)C[C@@H]2C)cc1,1,-2,x,1,-1,x,x,x
COCc1cccc(-c2csc(C(C)(O)c3ccccc3)n2)c1 (centres undefined),-4,8,x,-1,4,x,x,x
Cc1cc(C)n2[nH]c(=O)c(N=Nc3cccc(Cl)c3)c2n1,5,-2,90*,-7,1,0,2,-5
O=c1[nH]c(CO)nc2c1oc1ccccc12,10,-4,73*,-6,0,2,-9,9
COc1ccc(N2c3ccccc3CN(Cc3ccccc3)[C@@H](C)[C@H]2Cc2cccnc2)cc1,-20,-3,x,15,-4,x,x,x
Cc1ccc(NS(=O)(=O)c2cccc(C(=O)N3CCCC(C)C3)c2)cc1 (centres undefined),0,0,58*,0,0,2,24,4
O=C(NCC1CC1)c1ccc(-n2ccnc2)c2ccoc12,4,0,x,-10,-1,x,x,x
Cc1cnc(C(=O)Nc2ccc(OC(F)(F)F)cc2)cn1,-8,0,55*,-2,1,-1,5,-16
COc1cccc(CNC(=O)[C@@H]2CCCN2C(=O)[C@H]2CCCCN2C(=O)c2cccc(Cl)c2)c1,x,0,x,-3,0,x,x,x
COc1ccc(C(=O)NC2CCC(O)CC2)cc1S(=O)(=O)NCc1ccc(Cl)cc1 (centres undefined),15,1,80*,-1,-2,0,-1,-8
Cc1cccc(C2CN(C)CCc3c2cc(O)c(O)c3Cl)c1 (centres undefined),45,5,1,-1,0,-2,x,x
